Assay results as given in ChEMBL document CHEMBL3603839, “Synthesis and antiproliferative activity of new bioconjugates of Salinomycin with amino acid esters” (Bioorg Med Chem Lett, 2015).

Experiments:
MV4-11 [1] = assay: Selectivity index, ratio of IC50 for mouse BALB/3T3 cells to IC50 for human MV4-11 cells; assay type: functional
Procedure, shortened: (§1)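 Selectivity index is the IC50 in normal BALB/3T3 fibroblasts divided by the IC50 in the respective cancer line. SI above 1.0 is taken as a favourable value.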

BALB/3T3 = assay: Antiproliferative activity against mouse BALB/3T3 cells after 72 hrs; assay type: cell-based; conditions: BALB/3T3, 72 h
Procedure, shortened: (§2)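 IC50 values (mean ± SD) were measured against human colon adenocarcinoma LoVo cells, their doxorubicin-resistant LoVo/DX subline, MV4-11 cells, and normal murine embryonic fibroblasts (BALB/3T3).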

MV4-11 [2] = assay: Antiproliferative activity against human MV4-11 cells after 72 hrs; assay type: functional, cell-based; conditions: MV4-11, 72 h; procedure, shortened: as §2
LoVo [3] = assay: Antiproliferative activity against human LoVo cells after 72 hrs; assay type: functional, cell-based; procedure, shortened: as §2
[4] = Selectivity index, ratio of IC50 for mouse BALB/3T3 cells to IC50 for human LoVo/DX cells; assay type: functional; procedure, shortened: as §1
[5] = Antiproliferative activity against doxorubicin-resistant human LoVo/DX cells after 72 hrs; assay type: functional, cell-based; procedure, shortened: as §2
LoVo [6] = assay: Resistant index, ratio of IC50 for human LoVo/DX cells to IC50 for LoVo cells; assay type: functional
Procedure, shortened: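 Resistance index was calculated from IC50 values obtained in the doxorubicin-resistant LoVo/DX subline and the parental LoVo line. RI 0–2 is classed as sensitive, 2–10 as moderately sensitive, and above 10 as strongly resistant.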

LoVo [7] = assay: Selectivity index, ratio of IC50 for mouse BALB/3T3 cells to IC50 for human LoVo cells; assay type: functional; procedure, shortened: as §1
[8] = Ratio of doxorubicin IC50 to compound IC50 for doxorubicin-resistant human LoVo/DX cells; assay type: functional
[9] = Ratio of cisplatin IC50 to compound IC50 for doxorubicin-resistant human LoVo/DX cells; assay type: functional

CC[C@@H](C(=O)[C@@H](C)[C@@H](O)[C@H](C)[C@@H]1O[C@@H]([C@@H](CC)C(=O)NCC(=O)OC)CC[C@@H]1C)[C@H]1O[C@]2(C=C[C@@H](O)[C@]3(CC[C@@](C)([C@H]4CC[C@](O)(CC)[C@H](C)O4)O3)O2)[C@H](C)C[C@@H]1C
Ratio IC50 (MV4-11 [1]): 11.64
IC50 (BALB/3T3): 42.5 µM
IC50 (MV4-11 [2]): 3.65 µM
IC50 (LoVo [3]): 5.29 µM
Ratio IC50 [4]: 10.81
IC50 [5]: 3.93 µM
Ratio IC50 (LoVo [6]): 0.74
Ratio IC50 (LoVo [7]): 8.03

CC[C@@H](C(=O)[C@@H](C)[C@@H](O)[C@H](C)[C@@H]1O[C@@H]([C@@H](CC)C(=O)N[C@@H](CO)C(=O)OC)CC[C@@H]1C)[C@H]1O[C@]2(C=C[C@@H](O)[C@]3(CC[C@@](C)([C@H]4CC[C@](O)(CC)[C@H](C)O4)O3)O2)[C@H](C)C[C@@H]1C
Ratio IC50 (MV4-11 [1]): 6.9
IC50 (BALB/3T3): 40.1 µM
IC50 (MV4-11 [2]): 5.81 µM
IC50 (LoVo [3]): 17.7 µM
Ratio IC50 [4]: 5.16
IC50 [5]: 7.77 µM
Ratio IC50 (LoVo [6]): 0.44
Ratio IC50 (LoVo [7]): 2.27

CC[C@@H](C(=O)[C@@H](C)[C@@H](O)[C@H](C)[C@@H]1O[C@@H]([C@@H](CC)C(=O)N[C@@H](Cc2cnc[nH]2)C(=O)OC)CC[C@@H]1C)[C@H]1O[C@]2(C=C[C@@H](O)[C@]3(CC[C@@](C)([C@H]4CC[C@](O)(CC)[C@H](C)O4)O3)O2)[C@H](C)C[C@@H]1C
Ratio IC50 (MV4-11 [1]): 46.26
IC50 (BALB/3T3): 37 µM
IC50 (MV4-11 [2]): 0.8 µM
IC50 (LoVo [3]): 3.67 µM
Ratio IC50 [4]: 43.54
IC50 [5]: 0.85 µM
Ratio IC50 (LoVo [6]): 0.23
Ratio IC50 [8]: 9
Ratio IC50 (LoVo [7]): 10.08
Ratio IC50 [9]: 3

CC[C@@H](C(=O)[C@@H](C)[C@@H](O)[C@H](C)[C@@H]1O[C@@H]([C@@H](CC)C(=O)N[C@@H](Cc2ccccc2)C(=O)OC)CC[C@@H]1C)[C@H]1O[C@]2(C=C[C@@H](O)[C@]3(CC[C@@](C)([C@H]4CC[C@](O)(CC)[C@H](C)O4)O3)O2)[C@H](C)C[C@@H]1C
Ratio IC50 (MV4-11 [1]): 5.89
IC50 (BALB/3T3): 17 µM
IC50 (MV4-11 [2]): 2.89 µM
IC50 (LoVo [3]): 3.49 µM
Ratio IC50 [4]: 4.87
IC50 [5]: 3.49 µM
Ratio IC50 (LoVo [6]): 1
Ratio IC50 (LoVo [7]): 4.87

CC[C@@H](C(=O)[C@@H](C)[C@@H](O)[C@H](C)[C@@H]1O[C@@H]([C@@H](CC)C(=O)N[C@@H](Cc2ccc(O)cc2)C(=O)OC)CC[C@@H]1C)[C@H]1O[C@]2(C=C[C@@H](O)[C@]3(CC[C@@](C)([C@H]4CC[C@](O)(CC)[C@H](C)O4)O3)O2)[C@H](C)C[C@@H]1C
Ratio IC50 (MV4-11 [1]): 12.22
IC50 (BALB/3T3): 43.4 µM
IC50 (MV4-11 [2]): 3.55 µM
IC50 (LoVo [3]): 14.7 µM
Ratio IC50 [4]: 6.09
IC50 [5]: 7.12 µM
Ratio IC50 (LoVo [6]): 0.48
Ratio IC50 (LoVo [7]): 2.95

COc1cccc2c1C(=O)c1c(O)c3c(c(O)c1C2=O)C[C@@](O)(C(=O)CO)C[C@@H]3O[C@H]1C[C@H](N)[C@H](O)[C@H](C)O1 [DOXORUBICIN]
Ratio IC50 (MV4-11 [1]): 6.2
IC50 (BALB/3T3): 0.31 µM
IC50 (MV4-11 [2]): 0.05 µM
IC50 (LoVo [3]): 0.09 µM
Ratio IC50 [4]: 0.04
IC50 [5]: 7.26 µM
Ratio IC50 (LoVo [6]): 80.67
Ratio IC50 (LoVo [7]): 3.44

CC[C@@H](C(=O)[C@@H](C)[C@@H](O)[C@H](C)[C@@H]1O[C@@H]([C@@H](CC)C(=O)O)CC[C@@H]1C)[C@H]1O[C@]2(C=C[C@@H](O)[C@]3(CC[C@@](C)([C@H]4CC[C@](O)(CC)[C@H](C)O4)O3)O2)[C@H](C)C[C@@H]1C [SALINOMYCIN]
Ratio IC50 (MV4-11 [1]): 84.12
IC50 (MV4-11 [2]): 0.33 µM
IC50 (LoVo [3]): 0.53 µM
Ratio IC50 [4]: 47.05
IC50 [5]: 0.59 µM
Ratio IC50 (LoVo [6]): 1.11
Ratio IC50 (LoVo [7]): 52.38
